NPY Y2 blocker: blocks the human neuropeptide Y Y2 receptor. P49146. NPY-Y2 expressing cells, antagonist mode. inhibition, % at 2.7 µM. actives 0.99% (n = 140,000). AID 793; in the data active = inhibition above about 17%;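 also: 0% = vehicle with agonist challenge and 100% = reference antagonist with challenge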
NPY1 pot ag: human NPY-Y1 potentiation or agonism, primary screen; activation, % at 3.6 µM; NPY-Y1 expressing cells, potentiator/agonist activation; AID 1304; actives 0.37% (n = 220,000); P25929; in the data active = activation above about 33%, passing the limit was not always enough;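 also: cells stimulated with NPY at EC10 then isoproterenol at EC100; 0% = low agonist plus stimulus and 100% = saturating agonist plus stimulus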
Target sequence (P25929 whole entry, looked up): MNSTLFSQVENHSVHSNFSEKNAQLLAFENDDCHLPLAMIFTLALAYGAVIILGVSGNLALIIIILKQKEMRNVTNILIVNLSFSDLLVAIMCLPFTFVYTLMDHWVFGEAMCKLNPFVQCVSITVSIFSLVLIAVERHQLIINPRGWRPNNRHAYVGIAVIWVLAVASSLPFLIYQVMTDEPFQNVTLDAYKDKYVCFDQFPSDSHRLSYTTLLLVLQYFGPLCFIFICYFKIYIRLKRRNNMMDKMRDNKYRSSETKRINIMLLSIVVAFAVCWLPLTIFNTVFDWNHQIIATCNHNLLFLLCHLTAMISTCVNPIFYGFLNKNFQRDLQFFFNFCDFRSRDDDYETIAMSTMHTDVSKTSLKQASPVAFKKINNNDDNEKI
S1P4 agonist: activates the human S1P4 receptor; O95977; S1P4-expressing cell line, agonist reporter assay; activation, % at 4.98 µM; actives 0.35% (n = 220,000); in the data active = activation above about 11%;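 also: 0% = DMSO vehicle and 100% = reference agonist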
NPY2 pot ag: human NPY-Y2 potentiation or agonism, primary screen. P49146. activation, % at 3.6 µM. cells expressing NPY-Y2, potentiator/agonist read-out. actives 0.45% (n = 220,000). AID 1359; in the data active = activation above about 27%;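 also: cells stimulated with NPY near EC25 plus isoproterenol at EC100; 0% = vehicle plus submaximal agonist and 100% = vehicle plus saturating agonist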
S1P4 antag: human S1P4 receptor antagonism; S1P4-expressing cells, antagonist mode, reporter read-out; inhibition, % at 4.98 µM; AID 1510; actives 0.26% (n = 220,000); O95977; in the data active = inhibition above about 29%;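 also: 0% = wells stimulated with agonist and 100% = vehicle wells without agonist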
NPY Y1 blocker: blocks the human neuropeptide Y Y1 receptor. P25929. HEK293-CNG Y1 cells, membrane potential fluorescence; NPY at EC95, then isoproterenol. inhibition, % at 3.6 µM. actives 1% (n = 200,000). AID 1040;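 active = inhibition above the campaign mean inhibition of all tested compounds plus 3 SD, cut at about 20% in these data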;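 also: 0% = DMSO wells given NPY plus isoproterenol and 100% = isoproterenol alone without NPY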
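Assay system: HEK293 Y1/CNG channel cell line; Doses: single compound dose of 3.6 µM, 0.4% DMSO; Timing: dye 3 h, compound 60 min room temperature, stimulation 45 min; Technique: Membrane-potential fluorescent dye readout; Measure: % inhibition of NPY effect.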
The depositor's hits bear a star; / = not tested or not shown. A selection: hits, their analogues and other compounds. The true share with any hit is near 2.4%.

SMILES	NPY Y2 blocker	NPY1 pot ag	S1P4 agonist	NPY2 pot ag	S1P4 antag	NPY Y1 blocker
CN(C)CCNc1nc2c(c(=O)[nH]c(=O)n2C)n1CCCc1ccccc1	0	0	0	-11	-12	-1
COc1ccccc1CNC(=O)CSc1ccccc1	/	17	-1	-9	-5	-5
CCc1nnc(NC(=O)c2ccc(S(=O)(=O)N3CCc4ccccc4C3)cc2)s1	7	10	-1	-1	-20	5
CCCNC(=O)c1sc2c(c1C(=O)Nc1ccccn1)CCCC2	/	-20	-2	-12	0	21*
COc1ccc(-c2cc(C(F)F)n3ncc(C(=O)NCC4CCCO4)c3n2)cc1 (configuration not stated)	29*	-33	-1	-24	-4	29*
CCCOc1ccccc1Cn1c(=O)oc2ccc(C)cc21	21*	-42	0	-29	4	20*
CC(=O)/C=C1\N(C)c2ccc(C)cc2C1(C)C	/	-10	7	-12	-6	5
c1ccc(Nc2c3c(nc4ccccc24)CCC3)cc1	/	-41	1	-37	19	20*
O=C(c1ccccn1)N(Cc1ccco1)C1(C(=O)NC2CCCC2)CCCCC1	53*	0	2	-7	-1	34*
COc1ccc2c(c1)c(=O)c(C(=O)c1ccccc1)cn2Cc1ccc(C)cc1	10	-48	2	-17	-3	12
COc1ccc([C@H](C)NC[C@H](O)c2ccc(O)c(NC=O)c2)cc1	/	59*	1	79*	4	-9
COC(=O)c1sccc1NC(=O)c1cc(-c2ccc(C)cc2C)nc2ccccc12	2	-17	0	-5	-14	-4
C=CCn1c(SCc2cc(C(C)=O)ccc2OCC)nc2ccccc2c1=O	25*	-41	0	-13	-3	27*
COc1ccc2c(c1)C(C)CC(C)(C)N2C(=O)CSc1nc2ccccc2s1 (configuration not stated)	29*	-26	0	-5	9	35*
Cc1ccc(C(=O)c2cc([N+](=O)[O-])ccc2N2CCCCC2)c(C)c1	22*	-28	-3	-20	23	30*
O=C(O)CCc1ccc(-c2ccc(Cl)cc2)o1	15	-36	2	-29	-8	17
CCN=C1S/C(=C\c2ccc(O)c(OCC)c2)C(=O)N1CC	3	-19	1	-7	-20	1
Cc1cc(Cl)nc(-n2nc(C)cc2C)n1	/	16	1	-16	-3	/
Clc1ccc(NC2=NCCCCC2)cc1	1	7	1	10	-2	46*
c1ccc(-c2cn(-c3ccccc3)c3ncnc(NCCCN4CCOCC4)c23)cc1	/	1	1	-1	4	5
O=C(CSc1nnc(-c2cccnc2)n1-c1ccc(SC(F)F)cc1)N1CCCc2ccccc21	19*	6	0	9	-19	3
CCn1c(Cn2nnc(-c3ccccc3)n2)nnc1SCC(=O)Nc1ccc(C(C)=O)cc1	-9	46*	-5	47*	10	-20
S=c1nc(-c2ccc(Br)cc2)oc2c1CCCC2	1	-17	2	-22	3	5
CCOC(=O)C1CCCN(c2c(NCC3CCCN3CC)c(=O)c2=O)C1 (configuration not stated)	0	3	-2	-5	-4	9
COC(=O)CSc1nc2ccc(NC(=O)c3ccccc3C(=O)N3CCOCC3)cc2s1	2	109*	0	95*	-2	-16
SMILES	NPY Y2 blocker	NPY1 pot ag	S1P4 agonist	NPY2 pot ag	S1P4 antag	NPY Y1 blocker
CCOC(=O)C1CCCN(CC(O)COc2ccc(OC)cc2C(C)(C)C)C1 (configuration not stated)	2	41*	-3	49*	4	-5
Cc1nn(C)c(Oc2cccc(Cl)c2)c1C#N	/	-12	2	1	-10	9
N/C(=N\OC(=O)N1c2ccccc2Sc2ccccc21)c1ccccc1	0	25	1	30	-26	-9
Cc1ccc(NC(=O)C2(N(C(=O)Cn3nnnc3N)c3ccc(C)cc3)CCCCC2)cc1	1	41*	1	34*	-18	-6
N=c1nc(SCCC(=O)O)ss1	-1	-10	1	1	-15	0
CC(C)c1[nH]nc2c1C(c1cccc(OC(=O)N3CCOCC3)c1)C(C#N)=C(N)O2 (configuration not stated)	20*	-31	-1	0	-5	131*
COc1cc(C2C(C#N)=C(N)Oc3cc(C)oc(=O)c32)cc(OC)c1OC (configuration not stated)	/	-12	0	-4	1	/
CC(C)(C)c1sc(N)nc1-c1ccccc1	0	25	-1	27	-2	-10
CCC(C)(C)NC(=O)C(c1ccc(C)o1)N(Cc1cccs1)C(=O)Cn1nnc2ccccc21 (configuration not stated)	50*	-131	0	-36	-2	70*
COc1cc2c(cc1OC)-c1cc(NC3CCCCCCC3)nc(=O)n1CC2	72*	-65	1	-54	-6	64*
O=C(Nc1ccccc1-c1ccccc1)c1ccc(Cl)c([N+](=O)[O-])c1	0	71*	-1	29*	-10	-9
Cc1nn(-c2ccccc2)c2sc(C(=O)c3c(N)n(C)c(=O)n(C)c3=O)cc12	2	-7	2	-7	-17	2
COc1cc(-c2cc(C(=O)NN3CCN(C)CC3)c3ccccc3n2)cc(OC)c1OC	0	-22	1	-7	-14	11
CCOc1ccc(-n2c(SCC(=O)Nc3nccs3)nnc2-c2ccoc2C)cc1	/	1	0	-30	5	/
C=CCOC(=O)C1=C(C)NC(=O)NC1/C=C/c1ccccc1OC (configuration not stated)	3	-38	2	-8	4	5
CCOC(=O)C(C)Sc1nc(-c2ccco2)cc(C(F)(F)F)c1C#N (configuration not stated)	20*	-11	0	20	-6	34*
CN(C)S(=O)(=O)c1ccc(C(=O)Nc2cc(=O)n(C)c(=O)n2C)cc1	1	-2	-1	-6	-19	1
Cn1cnnc1SCc1ccccc1Br	-1	108*	1	80*	-14	-3
C=CCn1c(Cc2ccc(OC)cc2)nnc1SCC(=O)c1cccc([N+](=O)[O-])c1	0	9	2	1	-3	2
CCOC(=O)CSc1nc2ccc(NC(C)=O)cc2s1	-1	72*	2	58*	8	-9
COc1ccc(CN(C(=O)c2nsc(Cl)c2Cl)C(C(=O)NC2CCCC2)c2ccc(C)cc2)cc1 (configuration not stated)	23*	-51	0	-17	-5	44*
